Drawing on ChEMBL document CHEMBL3526048, “In vitro metabolism of rivoglitazone, a novel peroxisome proliferator-activated receptor γ agonist, in rat, monkey, and human liver microsomes and freshly isolated hepatocytes” (Drug Metab Dispos, 2011), this text covers Drug metabolism for two compounds.

One data set concerns Hepatocyte. Kind of data set: Drug level in rat hepatocytes treated with [14C]-rivoglitazone at 30 uM after 3 hrs by radio-HPLC/LC-MS/MS analysis in presence of UDPGA, UDPGA/SAM and NADPH-generating system. Format: ADME, cell-based.
Data set [1] can be described thus: Drug metabolism in cynomolgus monkey liver microsomes assessed as formation of 3-(4-((6-methoxy-1-methyl-1H-benzo[d]imidazol-2-yl)methoxy)phenyl)-2-(methylthio)propanoic acid at 20 uM after 2 to 4 hrs by radio-HPLC/LC-MS/MS analysis in presence of NADPH-generating system/SAM and UDPGA/SAM. Format: ADME, Macaca fascicularis. In general terms: Liver microsomes are a subcellular fraction often used to study metabolism.

Data set [2] concerns the target T1, UDP-glucuronosyltransferase 2B15 (Homo sapiens, UniProt P54855).
T1 sequence (P54855 whole entry): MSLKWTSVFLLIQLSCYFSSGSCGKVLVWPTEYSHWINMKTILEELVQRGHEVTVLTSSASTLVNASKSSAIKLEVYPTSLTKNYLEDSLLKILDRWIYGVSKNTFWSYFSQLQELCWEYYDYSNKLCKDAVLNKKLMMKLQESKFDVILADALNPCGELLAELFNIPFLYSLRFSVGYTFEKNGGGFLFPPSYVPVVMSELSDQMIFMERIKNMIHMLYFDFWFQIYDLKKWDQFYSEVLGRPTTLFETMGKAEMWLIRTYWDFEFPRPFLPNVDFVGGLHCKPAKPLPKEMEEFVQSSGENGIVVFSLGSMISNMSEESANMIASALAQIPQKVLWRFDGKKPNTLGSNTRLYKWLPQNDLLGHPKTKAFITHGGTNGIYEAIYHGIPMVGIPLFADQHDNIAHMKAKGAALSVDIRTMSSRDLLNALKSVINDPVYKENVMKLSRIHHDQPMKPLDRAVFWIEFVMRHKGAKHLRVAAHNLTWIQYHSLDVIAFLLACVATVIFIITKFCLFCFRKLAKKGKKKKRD
Kind of data set: Activity of human UGT2B15 expressed in microsomes isolated from baculovirus infected insect cell assessed as enzyme-mediated 2-mercapto-3-(4-((6-methoxy-1-methyl-1H-benzo[d]imidazol-2-yl)methoxy)phenyl)propanoic acid formation at 20 uM after 4 hrs by radio-HPLC/LC-MS/MS analysis in presence of UDPGA. It is filed as ADME.

The nature of data set [3]: Drug metabolism in rat hepatocytes assessed as formation of (2S,3S,4S,5R,6R)-3,4,5-trihydroxy-6-(5-(4-((6-methoxy-1-methyl-1H-benzo[d]imidazol-2-yl)methoxy)benzyl)-2,4-dioxothiazolidin-3-yl)tetrahydro-2H-pyran-2-carboxylic acid at 30 uM after 3 hrs by radio-HPLC/LC-MS/MS analysis. It is filed as ADME, cell-based, Hepatocyte.
A short description of data set [4]: Drug metabolism in human hepatocytes assessed as formation of (2S,3S,4S,5R,6R)-3,4,5-trihydroxy-6-(5-(4-((6-methoxy-1-methyl-1H-benzo[d]imidazol-2-yl)methoxy)benzyl)-2,4-dioxothiazolidin-3-yl)tetrahydro-2H-pyran-2-carboxylic acid at 30 uM after 3 hrs by radio-HPLC/LC-MS/MS analysis. It is filed as ADME, cell-based, Hepatocyte.
The nature of data set [5]: Drug metabolism in rat hepatocytes assessed as formation of 3-(4-((6-methoxy-1-methyl-1H-benzo[d]imidazol-2-yl)methoxy)phenyl)-2-(methylthio)propanamide at 30 uM after 3 hrs by radio-HPLC/LC-MS/MS analysis in presence of NADPH-generating system/SAM. Format: ADME, cell-based, Hepatocyte.
Data set [6] has as its target T2, UDP-glucuronosyltransferase 1A3 (Homo sapiens, UniProt P35503).
T2 sequence (P35503 whole entry): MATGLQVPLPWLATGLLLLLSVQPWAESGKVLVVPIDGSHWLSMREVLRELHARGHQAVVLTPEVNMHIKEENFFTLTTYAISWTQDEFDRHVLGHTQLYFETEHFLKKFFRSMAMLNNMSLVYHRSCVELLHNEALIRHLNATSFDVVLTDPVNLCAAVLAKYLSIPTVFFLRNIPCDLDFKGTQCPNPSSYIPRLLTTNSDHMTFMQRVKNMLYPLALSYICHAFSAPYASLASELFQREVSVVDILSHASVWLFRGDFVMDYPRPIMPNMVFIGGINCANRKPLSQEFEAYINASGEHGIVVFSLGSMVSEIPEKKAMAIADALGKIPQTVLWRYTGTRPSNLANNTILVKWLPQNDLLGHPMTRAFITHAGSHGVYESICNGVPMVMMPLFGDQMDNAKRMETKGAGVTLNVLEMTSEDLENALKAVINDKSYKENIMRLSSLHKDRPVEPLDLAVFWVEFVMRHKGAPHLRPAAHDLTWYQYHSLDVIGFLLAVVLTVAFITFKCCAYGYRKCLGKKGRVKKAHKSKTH
The data set can be described thus: Activity of human UGT1A3 expressed in microsomes isolated from baculovirus infected insect cell assessed as enzyme-mediated 3-(4-((6-methoxy-1-methyl-1H-benzo[d]imidazol-2-yl)methoxy)phenyl)-2-(methylsulfinyl)propanamide formation at 20 uM after 4 hrs by radio-HPLC/LC-MS/MS analysis in presence of NADPH-generating system/SAM. It is filed as ADME.

A further data set concerns the target Cytochrome P450 2C19 (Homo sapiens, UniProt P33261). The data set can be described thus: Activity of human CYP2C19 expressed in microsomes isolated from baculovirus infected insect cell assessed as enzyme-mediated 5-hydroxy-5-(4-((6-methoxy-1-methyl-1H-benzo[d]imidazol-2-yl)methoxy)benzyl)thiazolidine-2,4-dione formation at 20 uM after 2 hrs by radio-HPLC/LC-MS/MS analysis in presence of NADPH-generating system and NADPH-generating system/SAM. Format: ADME. Put shortly: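 Baculovirus/insect-cell microsomes expressing single human CYPs, 1 mg/ml protein, with 50 mM potassium phosphate (pH 7.4) or 100 mM Tris-HCl (pH 7.5). NADPH-generating system: 2 mM NADP⁺, 20 mM glucose 6-phosphate, 2 units/ml G6PDH, 10 mM MgCl₂. [¹⁴C]rivoglitazone at 20 μM, 2 h at 37°C with shaking. Control used insect-cell control supersomes. Stopped with acetonitrile; supernatant concentrated under nitrogen; metabolites analysed by radio-HPLC, LC-MS and LC-MS/MS.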

Data set [7] can be described thus: Drug metabolism in cynomolgus monkey liver microsomes assessed as formation of (2S,3S,4S,5R,6R)-3,4,5-trihydroxy-6-(5-(4-((6-methoxy-1-methyl-1H-benzo[d]imidazol-2-yl)methoxy)benzyl)-2,4-dioxothiazolidin-3-yl)tetrahydro-2H-pyran-2-carboxylic acid at 20 uM after 4 hrs by radio-HPLC/LC-MS/MS analysis in presence of UDPGA and UDPGA/SAM. Format: ADME, Macaca fascicularis.

Data set [8] concerns the target T2, UDP-glucuronosyltransferase 1A3. Kind of data set: Activity of human UGT1A3 expressed in microsomes isolated from baculovirus infected insect cell assessed as enzyme-mediated 2-mercapto-3-(4-((6-methoxy-1-methyl-1H-benzo[d]imidazol-2-yl)methoxy)phenyl)propanamide formation at 20 uM after 4 hrs by radio-HPLC/LC-MS/MS analysis in presence of NADPH-generating system and NADPH-generating system/SAM in presence of UDPGA and UDPGA/SAM. It is filed as ADME.

Chain of Cytochrome P450 2C19 (P33261 whole entry): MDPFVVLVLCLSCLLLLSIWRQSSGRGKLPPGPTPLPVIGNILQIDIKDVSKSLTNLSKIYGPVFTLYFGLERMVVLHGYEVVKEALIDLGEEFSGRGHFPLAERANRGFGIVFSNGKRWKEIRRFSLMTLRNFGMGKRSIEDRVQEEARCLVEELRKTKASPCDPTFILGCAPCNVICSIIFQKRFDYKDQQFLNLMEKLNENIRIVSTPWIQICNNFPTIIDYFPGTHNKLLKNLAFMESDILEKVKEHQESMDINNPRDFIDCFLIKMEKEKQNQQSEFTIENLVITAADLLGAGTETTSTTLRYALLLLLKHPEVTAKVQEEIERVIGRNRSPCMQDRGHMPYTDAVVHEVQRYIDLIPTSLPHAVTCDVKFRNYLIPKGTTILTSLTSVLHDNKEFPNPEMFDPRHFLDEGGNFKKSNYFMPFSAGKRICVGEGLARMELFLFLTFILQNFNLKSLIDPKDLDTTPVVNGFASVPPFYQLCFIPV

Turning to `COc1ccc2nc(COc3ccc(CC(S)C(=O)O)cc3)n(C)c2c1` (stereo not given), in the data set on Hepatocyte, the Drug metabolism result is listed as “metabolite_not_detected”.
Turning to `COc1ccc2nc(COc3ccc(C[14CH]4SC(=O)NC4=O)cc3)n(C)c2c1.Cl` (racemic), the Drug metabolism result in [1] is reported as “metabolite_detected”; in [2], “metabolite_not_detected”; in data set [3], “metabolite_detected”; in data set [4] it was “metabolite_detected”; in data set [5], “metabolite_detected”; in [6], “metabolite_not_detected”. The Drug metabolism result was “metabolite_detected” at Cytochrome P450 2C19, “metabolite_detected” in data set [7] and “metabolite_not_detected” in [8].
